# Tests used:
# Hamster [1] = assay: Hypolipidemic effect in Bio F1B hamster fed with high fat and cholesterol diet assessed as HDL-cholesterol level at 100 mg/kg, po relative to control; format: functional, Cricetinae
# [2] = Plasma concentration in CE-2 chow diet-fed golden Syrian hamster at 100 mg/kg, po after 24 hrs by HPLC-LC-MS/MS method; format: ADME, organism-based, Mesocricetus auratus
# Procedure, shortened: (§1)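 Hamsters on chow diet received a single oral dose of 100 mg/kg. Heparin plasma was drawn from a forearm vein at 0.5, 1, 2, 3, 4, 6, 8, 10 and 24 h after dosing. Concentrations of parent drug and its carboxylic acid metabolite were measured in plasma.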
# Hamster [3] = assay: Increase in ABCA1 gene expression in Bio F1B hamster peripheral blood at 30 mg/kg, po; format: functional, Cricetinae
# Procedure, shortened: (§2)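 Bio F1B hamsters were fed a high-fat, high-cholesterol diet and dosed orally. Gene expression was measured in intestine (ABCA1, ABCG5, ABCG8) and in peripheral blood (ABCA1).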
# [4] = Plasma concentration in CE-2 chow diet-fed golden Syrian hamster assessed as 4-(4-(1,1,1,3,3,3-Hexafluoro-2-hydroxypropan-2-yl)-2,6-di-n-propylphenoxy)-butanoic acid level at 100 mg/kg, po after 24 hrs by HPLC-LC-MS/MS method; format: ADME, organism-based, Mesocricetus auratus; conditions: in vivo; procedure, shortened: as §1
# [5] = Plasma concentration in CE-2 chow diet-fed golden Syrian hamster at 100 mg/kg, po after 8 hrs by HPLC-LC-MS/MS method; format: ADME, organism-based, Mesocricetus auratus; procedure, shortened: as §1
# Hamster [6] = assay: Hypolipidemic effect in Bio F1B hamster fed with high fat and cholesterol diet assessed as lipid-accumulation area in aortic arch at 30 mg/kg, po relative to control; format: functional, Cricetinae
# [7] = Plasma concentration in CE-2 chow diet-fed golden Syrian hamster at 100 mg/kg, po after 1 hr by HPLC-LC-MS/MS method; format: ADME, organism-based, Mesocricetus auratus; procedure, shortened: as §1
# [8] = Cmax in CE-2 chow diet-fed golden Syrian hamster at 100 mg/kg, po after 6 hrs by HPLC-LC-MS/MS method; format: ADME, organism-based, Mesocricetus auratus; parameters: dose 100 mg/kg, route oral; conditions: in vivo; procedure, shortened: as §1
# [9] = Plasma concentration in CE-2 chow diet-fed golden Syrian hamster at 100 mg/kg, po after 4 hrs by HPLC-LC-MS/MS method; format: ADME, organism-based, Mesocricetus auratus; procedure, shortened: as §1
# Hamster [10] = assay: Increase in ABCA1 gene expression in Bio F1B hamster intestine at 100 mg/kg, po; format: functional, Cricetinae; procedure, shortened: as §2
# Hamster [11] = assay: Hypolipidemic effect in Bio F1B hamster fed with high fat and cholesterol diet assessed as total cholesterol level at 100 mg/kg, po relative to control; format: functional, Cricetinae
# Hamster [12] = assay: Hypolipidemic effect in Bio F1B hamster fed with high fat and cholesterol diet assessed as LDL-cholesterol level at 10 mg/kg, po relative to control; format: functional, Cricetinae
# Hamster [13] = assay: Increase in ABCA1 gene expression in Bio F1B hamster intestine at 10 to 100 mg/kg, po; format: functional, organism-based; conditions: Cricetinae
# [14] = Plasma concentration in CE-2 chow diet-fed golden Syrian hamster assessed as 4-(4-(1,1,1,3,3,3-Hexafluoro-2-hydroxypropan-2-yl)-2,6-di-n-propylphenoxy)-butanoic acid level at 100 mg/kg, po after 8 hrs by HPLC-LC-MS/MS method; format: ADME, organism-based, Mesocricetus auratus; conditions: in vivo; procedure, shortened: as §1
# Hamster [15] = assay: Increase in ABCA1 gene expression in Bio F1B hamster intestine at 30 mg/kg, po; format: functional, Cricetinae; procedure, shortened: as §2
# Hamster [16] = assay: Hypolipidemic effect in Bio F1B hamster fed with high fat and cholesterol diet assessed as lipid-accumulation area in aortic arch at 10 mg/kg, po relative to control; format: functional, Cricetinae
# Hamster [17] = assay: Increase in ABCG8 gene expression in Bio F1B hamster intestine at 10 mg/kg, po; format: functional, Cricetinae
# [18] = Plasma concentration in CE-2 chow diet-fed golden Syrian hamster at 100 mg/kg, po after 10 hrs by HPLC-LC-MS/MS method; format: ADME, organism-based, Mesocricetus auratus; procedure, shortened: as §1
# Hamster [19] = assay: Hypolipidemic effect in Bio F1B hamster fed with high fat and cholesterol diet assessed as LDL-cholesterol level at 100 mg/kg, po relative to control; format: functional, Cricetinae
# Hamster [20] = assay: Hypolipidemic effect in Bio F1B hamster fed with high fat and cholesterol diet assessed as total cholesterol level at 30 mg/kg, po relative to control; format: functional, Cricetinae
# [21] = Plasma concentration in CE-2 chow diet-fed golden Syrian hamster assessed as 4-(4-(1,1,1,3,3,3-Hexafluoro-2-hydroxypropan-2-yl)-2,6-di-n-propylphenoxy)-butanoic acid level at 100 mg/kg, po after 1 hr by HPLC-LC-MS/MS method; format: ADME, organism-based, Mesocricetus auratus; conditions: in vivo; procedure, shortened: as §1
# Hamster [22] = assay: Effect in lipid profiles in Bio F1B hamster fed with high fat and cholesterol diet assessed as triglyceride level at 100 mg/kg, po relative to control; format: organism-based; conditions: cricetinae, in vivo
# Hamster [23] = assay: Increase in ABCA1 gene expression in Bio F1B hamster peripheral blood at 10 mg/kg, po; format: functional, Cricetinae
# Hamster [24] = assay: Increase in ABCA1 gene expression in Bio F1B hamster peripheral blood at 100 mg/kg, po; format: functional, Cricetinae; procedure, shortened: as §2
# Hamster [25] = assay: Increase in ABCG5 gene expression in Bio F1B hamster intestine at 10 mg/kg, po; format: functional, Cricetinae
# [26] = Plasma concentration in CE-2 chow diet-fed golden Syrian hamster assessed as 4-(4-(1,1,1,3,3,3-Hexafluoro-2-hydroxypropan-2-yl)-2,6-di-n-propylphenoxy)-butanoic acid level at 100 mg/kg, po after 2 hrs by HPLC-LC-MS/MS method; format: ADME, organism-based, Mesocricetus auratus; conditions: in vivo; procedure, shortened: as §1
# Hamster [27] = assay: Increase in ABCG8 gene expression in Bio F1B hamster intestine at 30 mg/kg, po; format: functional, Cricetinae; procedure, shortened: as §2
# [28] = Plasma concentration in CE-2 chow diet-fed golden Syrian hamster at 100 mg/kg, po after 6 hrs by HPLC-LC-MS/MS method; format: ADME, organism-based, Mesocricetus auratus; procedure, shortened: as §1
# [29] = Plasma concentration in CE-2 chow diet-fed golden Syrian hamster assessed as 4-(4-(1,1,1,3,3,3-Hexafluoro-2-hydroxypropan-2-yl)-2,6-di-n-propylphenoxy)-butanoic acid level at 100 mg/kg, po after 3 hrs by HPLC-LC-MS/MS method; format: ADME, organism-based, Mesocricetus auratus; conditions: in vivo; procedure, shortened: as §1
# Syrian golden hamster = assay: Drug metabolism in CE-2 chow diet-fed golden Syrian hamster assessed as 4-(4-(1,1,1,3,3,3-Hexafluoro-2-hydroxypropan-2-yl)-2,6-di-n-propylphenoxy)-butanoic acid formation at 100 mg/kg, po after 0.5 to 24 hrs by HPLC-LC-MS/MS method; format: ADME, organism-based, Mesocricetus auratus; conditions: in vivo; procedure, shortened: as §1
# [30] = Plasma concentration in CE-2 chow diet-fed golden Syrian hamster assessed as 4-(4-(1,1,1,3,3,3-Hexafluoro-2-hydroxypropan-2-yl)-2,6-di-n-propylphenoxy)-butanoic acid level at 100 mg/kg, po after 10 hrs by HPLC-LC-MS/MS method; format: ADME, organism-based, Mesocricetus auratus; conditions: in vivo; procedure, shortened: as §1
# Hamster [31] = assay: Effect in lipid profiles in Bio F1B hamster fed with high fat and cholesterol diet assessed as triglyceride level at 10 mg/kg, po relative to control; format: organism-based; conditions: cricetinae, in vivo
# [32] = Plasma concentration in CE-2 chow diet-fed golden Syrian hamster at 100 mg/kg, po after 0.5 hrs by HPLC-LC-MS/MS method; format: ADME, organism-based, Mesocricetus auratus; procedure, shortened: as §1
# Hamster [33] = assay: Increase in ABCA1 gene expression in Bio F1B hamster intestine at 10 mg/kg, po; format: functional, Cricetinae
# Hamster [34] = assay: Increase in ABCG5 gene expression in Bio F1B hamster intestine at 100 mg/kg, po; format: functional, Cricetinae; procedure, shortened: as §2
compound,measurement,setting,value
CCCc1cc(C(O)(C(F)(F)F)C(F)(F)F)cc(CCC)c1OCCCCN1C(=O)NC(C)(c2ccc(OC(C)C)cc2)C1=O (stereo not given),Activity,Hamster [1],75%
same,concentration at 24 h,[2],100 nM
same,fold change (FC),Hamster [3],0.8
same,Cp,[4],528 ng/mL
same,concentration at 8 h,[5],420 nM
same,Activity,Hamster [6],84%
same,concentration at 1 h,[7],490 nM
same,Cmax,[8],600 nM
same,concentration at 4 h,[9],290 nM
same,fold change (FC),Hamster [10],5.2
same,Activity,Hamster [11],53%
same,Activity,Hamster [12],94%
same,Activity,Hamster [13],Dose-dependent effect
same,Cp,[14],979 ng/mL
same,fold change (FC),Hamster [15],4
same,Activity,Hamster [16],86%
same,fold change (FC),Hamster [17],1.3
same,concentration at 10 h,[18],110 nM
same,Activity,Hamster [19],45%
same,Activity,Hamster [20],96%
same,Cp,[21],202 ng/mL
same,Activity,Hamster [22],112%
same,fold change (FC),Hamster [23],1
same,fold change (FC),Hamster [24],1
same,fold change (FC),Hamster [25],1.2
same,Cp,[26],375 ng/mL
same,fold change (FC),Hamster [27],1.4
same,concentration at 6 h,[28],630 nM
same,Cp,[29],409 ng/mL
same,Drug metabolism,Syrian golden hamster,metabolite_detected
same,Cp,[30],560 ng/mL
same,Activity,Hamster [31],97%
same,concentration at 0.5 h,[32],310 nM
same,fold change (FC),Hamster [33],2.1
same,fold change (FC),Hamster [34],1.3
